Reference: PMC3426361 (Journal of biomolecular screening, 2010)

Target: TDP-43 (Homo sapiens, UniProt Q13148)
Test: Association and dissociation rates of bt-TAR-32 and bt-TG6 binding to TDP-43
Settings: slope of kobs vs ligand concentration; arithmetic mean ± SEM, 3 determinations
Outline: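 GST-tagged TDP-43 (5 ng/mL, 40 pM) on anti-GST beads (10 μg/mL, preincubated) added at staggered times to biotinylated oligonucleotide (0.25–6.0 nM) prebound 30 min RT to streptavidin donor beads (10 μg/mL). Buffer: 25 mM Tris pH 7.4, 0.1% BSA, 0.1% Triton X-100. AlphaScreen signal read together at end, dark, RT. kobs from one-site exponential association fits per concentration.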

Sequence of TDP-43 (Q13148 whole entry): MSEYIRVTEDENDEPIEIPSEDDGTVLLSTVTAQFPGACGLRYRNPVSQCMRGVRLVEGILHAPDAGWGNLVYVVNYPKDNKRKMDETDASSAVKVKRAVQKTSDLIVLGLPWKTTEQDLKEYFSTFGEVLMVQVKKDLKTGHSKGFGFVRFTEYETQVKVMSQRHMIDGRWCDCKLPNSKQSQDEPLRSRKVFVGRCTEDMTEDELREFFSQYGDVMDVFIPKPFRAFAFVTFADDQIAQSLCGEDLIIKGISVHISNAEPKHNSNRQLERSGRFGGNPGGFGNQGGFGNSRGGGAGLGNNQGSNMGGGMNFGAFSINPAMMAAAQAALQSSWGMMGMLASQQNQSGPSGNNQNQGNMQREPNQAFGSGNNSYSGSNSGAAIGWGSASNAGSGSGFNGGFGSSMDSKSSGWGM

“5′-CTGCTTTTTGCCTGTACTGGGTCTCTGTGGTT-3′ (DNA CTGCTTTTTGCCTGTACTGGGTCTCTGTGGTT; chemistry not given here) [TAR-32]” gave a kon of 2.4 ± 0.93 µmol⁻¹ min⁻¹.
